# Source: ChEMBL document CHEMBL1142068, “Reduced susceptibility to polyenes associated with a missense mutation in the ERG6 gene in a clinical isolate of Candida glabrata with pseudohyphal growth” (2007)
# Active and inactive are the calls of the source. The calls are words filed in the database; no cut-off is given here.
# Tests used:
# Nakaseomyces glabratus [1] = experiment: Growth inhibition of Candida glabrata 21231 isolate in YEPD agar plates at 4 mg/ml; format: functional, organism-based
# Procedure, shortened: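 Dye susceptibility on YEPD agar plates with dye at increasing levels from 0.1 to 4 mg/ml. Inocula ranged from 2 × 10^6 to 2 × 10^2 cells. The read-out is the minimum dye concentration that inhibited growth of the same quantity of cells.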
# Nakaseomyces glabratus [2] = experiment: Growth inhibition of polyene-resistant Candida glabrata 21229 isolate in YEPD agar plates at 4 mg/ml; format: functional, organism-based
# Nakaseomyces glabratus [3] = experiment: Susceptibility of Candida glabrata 21229C218 isolate expressing ERG6 gene by disk diffusion method; format: functional
# Procedure, shortened: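 Complemented ura3 derivative carrying a plasmid-borne ERG6 copy was selected on selective medium. Amphotericin B susceptibility was tested by disk diffusion on Casitone agar (pH 7.2) with Neosensitab tablets. Read-out is the growth-inhibition zone diameter in mm.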
# Nakaseomyces glabratus [4] = experiment: Antimicrobial activity against Candida glabrata 21231 isolate by E-test; format: functional
# Nakaseomyces glabratus [5] = experiment: Susceptibility of Candida glabrata 21229F34 isolate with URA3 by disk diffusion method; format: functional
# Nakaseomyces glabratus [6] = experiment: Antimicrobial activity against polyene-resistant Candida glabrata 21229 isolate by E-test; format: functional
# Nakaseomyces glabratus [7] = experiment: Susceptibility of polyene-resistant Candida glabrata 21229 isolate by disk diffusion method; format: functional
# Procedure, shortened: (§1)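 Disk diffusion on Casitone agar (pH 7.2, chloramphenicol 0.5 g/liter) with drug tablets. Tablet drug contents: voriconazole 1 μg, itraconazole 8 μg, amphotericin B/miconazole/clotrimazole 10 μg, fluconazole/ketoconazole 15 μg, nystatin 50 μg. Read-out is growth inhibition zone diameter (mm), mean of triplicates. Isolates were compared by Wilcoxon-Mann-Whitney test, unilateral α = 0.05.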
# Nakaseomyces glabratus [8] = experiment: Susceptibility of polyene-resistant Candida glabrata 21229 isolate at 10 ug by disk diffusion method; format: functional; conditions: read-out: IZ; procedure, shortened: as §1
# Nakaseomyces glabratus [9] = experiment: Susceptibility of Candida glabrata 21231 isolate at 10 ug by disk diffusion method; format: functional; conditions: read-out: IZ
# Procedure, shortened: (§2)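 Disk diffusion was run on Casitone agar (pH 7.2) with Neosensitab tablets. Tablets held 10 μg for amphotericin B, econazole, miconazole and clotrimazole, and 8 μg for itraconazole. Read-out is the inhibition-zone diameter in mm, as the mean of triplicates. Isolates were compared by Wilcoxon-Mann-Whitney test, unilateral α = 0.05.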
# Nakaseomyces glabratus [10] = experiment: Susceptibility of Candida glabrata 21231 isolate at 15 ug by disk diffusion method; format: functional; conditions: read-out: IZ; procedure, shortened: as §1
# Nakaseomyces glabratus [11] = experiment: Susceptibility of polyene-resistant Candida glabrata 21229 isolate at 15 ug by disk diffusion method; format: functional; conditions: read-out: IZ; procedure, shortened: as §1
# Nakaseomyces glabratus [12] = experiment: Susceptibility of Candida glabrata 21231 isolate at 8 ug by disk diffusion method; format: functional; conditions: read-out: IZ; procedure, shortened: as §2
# Nakaseomyces glabratus [13] = experiment: Susceptibility of polyene-resistant Candida glabrata 21229 isolate at 8 ug by disk diffusion method; format: functional; conditions: read-out: IZ; procedure, shortened: as §1
# Nakaseomyces glabratus [14] = experiment: Susceptibility of polyene-resistant Candida glabrata 21229 isolate at 1 ug by disk diffusion method; format: functional; procedure, shortened: as §1
# Nakaseomyces glabratus [15] = experiment: Susceptibility of polyene-resistant Candida glabrata 21229 isolate at 50 ug by disk diffusion method; format: functional, organism-based; procedure, shortened: as §1
# Nakaseomyces glabratus [16] = experiment: Susceptibility of Candida glabrata 21231 isolate at 50 ug by disk diffusion method; format: functional, organism-based; procedure, shortened: as §1
Compound,MIC (Nakaseomyces glabratus [4]),MIC (Nakaseomyces glabratus [6]),zone of inhibition at 10 µg/disc (Nakaseomyces glabratus [8]),zone of inhibition at 10 µg/disc (Nakaseomyces glabratus [9]),further results
Nc1c(/N=N/c2ccc(-c3ccc(/N=N/c4cc(S(=O)(=O)O)c5ccccc5c4N)cc3)cc2)cc(S(=O)(=O)O)c2ccccc12,–,–,–,–,Activity (Nakaseomyces glabratus [1]): inactive; Activity (Nakaseomyces glabratus [2]): inactive
C[C@@H]1[C@H](O)[C@@H](C)/C=C/C=C/C=C/C=C/C=C/C=C/C=C/[C@H](O[C@@H]2O[C@H](C)[C@@H](O)[C@H](N)[C@@H]2O)C[C@@H]2O[C@](O)(C[C@@H](O)C[C@@H](O)[C@H](O)CC[C@@H](O)C[C@@H](O)CC(=O)O[C@H]1C)C[C@H](O)[C@H]2C(=O)O [AMPHOTERICIN B],0.029 µg/mL,1.3 µg/mL,13 mm,34 mm,inhibition zone (IZ) (Nakaseomyces glabratus [3]): 30 mm; inhibition zone (IZ) (Nakaseomyces glabratus [5]): 16 mm; inhibition zone (IZ) (Nakaseomyces glabratus [7]): 16 mm
CC[C@H](C)C[C@H](C)CCCCCCCCC(=O)N[C@H]1C[C@@H](O)[C@@H](NCCN)NC(=O)[C@@H]2[C@@H](O)CCN2C(=O)[C@H]([C@H](O)CCN)NC(=O)[C@H]([C@H](O)[C@@H](O)c2ccc(O)cc2)NC(=O)[C@@H]2C[C@@H](O)CN2C(=O)[C@H]([C@@H](C)O)NC1=O [CASPOFUNGIN],0.023 µg/mL,0.024 µg/mL,–,–,–
Clc1ccccc1C(c1ccccc1)(c1ccccc1)n1ccnc1 [CLOTRIMAZOLE],–,–,40 mm,26 mm,–
OC(Cn1cncn1)(Cn1cncn1)c1ccc(F)cc1F [FLUCONAZOLE],3.7 µg/mL,1 µg/mL,–,–,zone of inhibition at 15 µg/disc (Nakaseomyces glabratus [10]): 20 mm; zone of inhibition at 15 µg/disc (Nakaseomyces glabratus [11]): 50 mm
CCC(C)n1ncn(-c2ccc(N3CCN(c4ccc(OCC5COC(Cn6cncn6)(c6ccc(Cl)cc6Cl)O5)cc4)CC3)cc2)c1=O (stereo not drawn) [ITRACONAZOLE],18.7 µg/mL,1.8 µg/mL,–,–,zone of inhibition at 8 µg/disc (Nakaseomyces glabratus [12]): 16 mm; zone of inhibition at 8 µg/disc (Nakaseomyces glabratus [13]): 30 mm
CC(=O)N1CCN(c2ccc(OCC3COC(Cn4ccnc4)(c4ccc(Cl)cc4Cl)O3)cc2)CC1 (stereo not drawn) [KETOCONAZOLE],0.136 µg/mL,0.034 µg/mL,–,–,zone of inhibition at 15 µg/disc (Nakaseomyces glabratus [10]): 24 mm; zone of inhibition at 15 µg/disc (Nakaseomyces glabratus [11]): 50 mm
Clc1ccc(COC(Cn2ccnc2)c2ccc(Cl)cc2Cl)c(Cl)c1 (stereo not drawn) [MICONAZOLE],–,–,30 mm,18 mm,–
C[C@@H](c1ncncc1F)[C@](O)(Cn1cncn1)c1ccc(F)cc1F [VORICONAZOLE],0.125 µg/mL,0.047 µg/mL,–,–,"zone of inhibition at 1 µg/disc (Nakaseomyces glabratus [14]; Nakaseomyces glabratus, 21229, read-out: IZ): 43 mm; zone of inhibition at 1 µg/disc (Nakaseomyces glabratus [14]; read-out: IZ): 43 mm"
NYSTATIN,–,–,–,–,inhibition zone (IZ) (Nakaseomyces glabratus [15]): 16 mm; inhibition zone (IZ) (Nakaseomyces glabratus [16]): 34 mm
